# Screens as filed in PubChem.
# IDH1 R132H inh – inhibitors of human IDH1 R132H | actives 0.18% (n = 70,000) | IDH1 R132H reductase, diaphorase/resazurin fluorescence, 60 min | O75874 | inhibition, % at 10 µM; in the data active = inhibition above about 34%; inconclusive = no clear call, values can overlap the other calls; inactive = below about 11%;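 note: 0% = DMSO and 100% = no enzyme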
# T cruzi growth-1 – T. cruzi proliferation inhibition | T. cruzi beta-gal in NIH3T3, GalScreen luminescence, 90 h | inhibition, % at 8.34 µM | actives 5.9% (n = 77,000) | AID 624255;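 active = mean inhibition above about 93%, with at least 55% of replicates each passing it, limit read from the data, passing the limit was not always enough; inconclusive = only one of those two conditions holds; inactive = neither condition holds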
# KDM4C inh – blocks human GASC-1 (KDM4C) demethylase activity | GST-KDM4C 2-372, H3K9me3 peptide, LANCE TR-FRET | actives 0.15% (n = 96,000) | Q9H3R0 | inhibition, % at 12.5 µM;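 active = mean replicate inhibition above about 25%, with at least 55% of replicates also reaching it, limit read from the data, passing the limit was not always enough; inconclusive = only one of those two conditions met; inactive = neither condition met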
# Target sequence (Q9H3R0 2-372 limits assumed): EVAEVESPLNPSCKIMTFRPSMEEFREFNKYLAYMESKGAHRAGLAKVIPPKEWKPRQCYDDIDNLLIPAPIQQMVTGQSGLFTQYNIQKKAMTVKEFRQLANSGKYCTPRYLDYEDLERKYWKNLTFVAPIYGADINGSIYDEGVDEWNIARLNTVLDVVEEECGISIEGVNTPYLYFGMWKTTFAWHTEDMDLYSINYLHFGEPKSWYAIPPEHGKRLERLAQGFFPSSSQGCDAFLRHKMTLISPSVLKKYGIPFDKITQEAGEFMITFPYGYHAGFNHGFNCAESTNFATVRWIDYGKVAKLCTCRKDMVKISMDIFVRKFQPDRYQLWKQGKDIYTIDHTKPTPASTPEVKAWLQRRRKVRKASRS
#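 material = GST-tagged GASC-1 (JMJD2C) catalytic fragment, aa 2-372 | amount = enzyme final amount 10 nM | medium = HEPES buffer, pH 7.5, plus ascorbate | also added = H3K9me3 peptide substrate, Fe(II), 2-oxoglutarate | dosing = single dose | times = 30 min demethylation and 1 h detection at room temperature | detection = LANCE TR-FRET | read-out basis = Fall in 671/618 emission ratio as inhibition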
# T cruzi growth-2 – blocks T. cruzi growth in NIH3T3 host cells; inhibition, % at 8.35 µM; actives 72% (n = 5,600); shares compounds with T cruzi growth-1; T. cruzi beta-gal in NIH3T3, GalScreen luminescence, 90 h;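 active = mean replicate inhibition above about 95% and at least 55% of replicates individually reaching it, limit read from the data; inconclusive = only one of the two criteria is met; inactive = neither criterion is met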
# T cruzi growth-3 – Trypanosoma cruzi proliferation inhibition. inhibition, % at 2.09 µM. shares compounds with T cruzi growth-1. T. cruzi beta-gal in NIH3T3, GalScreen luminescence, 90 h. actives 21% (n = 5,600);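 active = mean inhibition above about 95%, with at least 55% of replicates also reaching it, limit read from the data; inconclusive = meets just one of the two conditions; inactive = meets neither condition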;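 note: plate controls were neutral control median for no effect and positive control median for full effect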
# 3T3 cytotox – cytotoxicity in mouse NIH/3T3 fibroblasts; shares compounds with T cruzi growth-1; NIH/3T3 viability, CellTiter-Glo ATP luminescence, 90 h; cytotoxicity (signal decrease), % at 8.35 µM; actives 14% (n = 5,600); AID 651742;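 active = mean signal decrease across replicates above about 35% based on untreated-well scatter, with enough replicates individually passing, limit read from the data; inconclusive = no rule stated though some were filed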;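 note: 0% = median of neutral control wells and 100% = median of positive control wells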
# NIH3T3 tox 2 – kills mouse NIH/3T3 fibroblasts. shares compounds with T cruzi growth-1. inhibition, % at 24.9 µM. NIH/3T3 viability, CellTiter-Glo ATP luminescence, 90 h. actives 56% (n = 5,600). AID 651744;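 active = mean loss of cell viability signal at or above a set limit, and enough replicates individually reaching it; inconclusive = meets only the mean limit or only the replicate share; inactive = meets neither condition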;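 note: 0% = median of neutral control wells and 100% = median of positive control wells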
# Numbers without * were called inactive; ? = inconclusive; . = no result shown. The sample as a whole holds a higher share of hits than the screen did.
SMILES,IDH1 R132H inh,T cruzi growth-1,KDM4C inh,T cruzi growth-2,T cruzi growth-3,3T3 cytotox,NIH3T3 tox 2
CC(C)NC(=O)N1CCCCN2[C@H](CO)[C@@H](c3ccc(C#C[C@@H](C)O)cc3)[C@H]2C1,.,46.9,1.5,.,.,.,.
CCC(=O)N1CC[C@H]2[C@@H]1c1cc(-c3ccc(OC)cc3)ccc1N(C)[C@H]2CO,.,104.9*,1.8,108.2*,90.7,-15.3,-17.2
COc1cccc(NC(=O)CN(c2ccc(C)cc2C)S(C)(=O)=O)c1,0.1,.,.,.,.,.,.
Cc1ccc(S(=O)(=O)Nc2cc(Cl)c(O)c(Sc3nc(C)cc(C)n3)c2)cc1,10.6,.,.,.,.,.,.
COc1ccccc1NC(=O)c1c(NCc2ccc(C)o2)sc2c1CCC2,1.1,.,.,.,.,.,.
Cc1ccc(-c2ccc([C@@H]3[C@H]4CN(C(=O)Nc5cccc(F)c5)CCCCN4[C@H]3CO)cc2)cc1,.,98.9*,-2.1,99.6*,108.2*,46.7*,103.8*
C[C@@H]1CN([C@@H](C)CO)C(=O)Cc2cc(NC(=O)Nc3cccc4ccccc34)ccc2O[C@@H]1CN(C)Cc1ccc(-c2ccccc2)cc1,.,103.5*,-3.4,108.3*,75.3,23.0,?
Cc1c(Cl)cccc1NC(=O)CSc1nc(-c2ccccc2)cs1,0.2,.,.,.,.,.,.
CNC(=O)C(=O)NCCc1c[nH]c2ccccc12,0.4,.,.,.,.,.,.
O=c1oc2ccccc2cc1-c1csc(Cc2nc3c(s2)CCCC3)n1,0.3,.,.,.,.,.,.
C[C@@H]1CN([C@H](C)CO)C(=O)c2cc(NC(=O)NC3CCCCC3)ccc2O[C@@H]1CN(C)Cc1ccc2c(c1)OCO2,2.9,22.4,0.5,.,.,.,.
COc1ccc(S(=O)(=O)Nc2ccc3c(c2)C(=O)N([C@H](C)CO)C[C@H](C)[C@H](CN(C)S(=O)(=O)c2ccc(F)cc2)OCCCC[C@H](C)O3)cc1,0.3,80.3,-1.8,.,.,.,.
O=S(=O)(Cc1ccccc1)N1CCCCN2[C@@H](CO)[C@@H](c3ccc(-c4cncnc4)cc3)[C@@H]2C1,.,93.2,-0.9,.,.,.,.
COc1ccccc1NC(=O)N1CC[C@@H]2[C@H]1c1cc(-c3ccc(F)cc3)ccc1N(C)[C@H]2CO,.,84.5,-1.4,.,.,.,.
COc1ccc(-c2ccc3c(c2)O[C@H](CN(C)CC2CCOCC2)[C@@H](C)CN([C@@H](C)CO)S3(=O)=O)cc1,-4.5,40.9,-1.7,.,.,.,.
O=C1c2ccccc2C(Nc2ccc(S(=O)(=O)N3CCOCC3)cc2)N1Cc1ccccc1Cl (stereo unspecified),1.6,.,.,.,.,.,.
OC[C@H]1Nc2ccc(C#Cc3ccc(F)cc3)cc2[C@H]2[C@@H]1CCN2Cc1nccs1,.,103.5*,-0.1,107.4*,101.6*,14.8,105.8*
COc1ccccc1-c1ccc2c(c1)O[C@@H](CN(C)C(C)=O)[C@H](C)CN([C@H](C)CO)S2(=O)=O,-5.0,16.5,0.4,.,.,.,.
CCOC(=O)c1c(NC(=O)CSc2cc(C)c3ccccc3n2)sc(C)c1C,-0.3,.,.,.,.,.,.
C[C@@H]1CCCCO[C@@H](CN(C)C(=O)Nc2ccc3c(c2)OCO3)[C@H](C)CN([C@@H](C)CO)C(=O)c2cc(NC(=O)Nc3ccc(F)cc3)ccc2O1,1.5,33.1,-0.5,.,.,.,.
Cc1cc(CNC(=O)c2cc(-c3cccnc3)nc3ccc(Cl)cc23)nn1C,0.0,.,.,.,.,.,.
COc1ccccc1-c1ccccc1[C@H]1[C@H](C#N)N(C(=O)C2CC2)[C@H]1CO,.,.,-1.8,.,.,.,.
O=C(NC[C@@H]1N[C@@H](CO)[C@H]1c1ccc(-c2ccccc2F)cc1)c1ccccc1,.,109.2*,-4.0,106.8*,33.5,5.5,104.4*
